“And” between values parts separate entries of the source, which are not always exact repeats. Equal values may be shown once. The source made the active and inactive calls.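 How the source made its calls: active means Chi band cutting by RecBCD reduced more than twofold versus the solvent-only control; inactive means reduction of twofold or less versus solvent-only control.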

The target in the assay is RecBCD enzyme subunit RecC (Escherichia coli (strain K12)) + RecBCD enzyme subunit RecB (Escherichia coli (strain K12)) (UniProt P07648+P08394). Briefly: RecBCD helicase and Chi cutting inhibitors, late-stage follow-up, counter-screen for AddAB inhibitor project, biochemical, radioactive gel readout, single concentration (AID 623937). Conditions: purified RecBCD, 32P DNA gel autoradiography, at 50 µM. Put shortly: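 Material: purified E. coli RecBCD helicase-nuclease enzyme; Quantity: RecBCD enzyme at 0.15 nM; Also added: End-labeled linear Chi+F duplex DNA substrate, 0.1 nM; Buffer or medium: reaction mix containing 5 mM ATP; Times: 1 min reaction, 37 °C; Measured by: Agarose gel separation of labeled DNA products; Measure: Chi-cut 1.46 kb band decrease versus DMSO.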
RecBCD enzyme subunit RecC (Escherichia coli (strain K12)) + RecBCD enzyme subunit RecB (Escherichia coli (strain K12)), sequence (P07648 whole entry, looked up): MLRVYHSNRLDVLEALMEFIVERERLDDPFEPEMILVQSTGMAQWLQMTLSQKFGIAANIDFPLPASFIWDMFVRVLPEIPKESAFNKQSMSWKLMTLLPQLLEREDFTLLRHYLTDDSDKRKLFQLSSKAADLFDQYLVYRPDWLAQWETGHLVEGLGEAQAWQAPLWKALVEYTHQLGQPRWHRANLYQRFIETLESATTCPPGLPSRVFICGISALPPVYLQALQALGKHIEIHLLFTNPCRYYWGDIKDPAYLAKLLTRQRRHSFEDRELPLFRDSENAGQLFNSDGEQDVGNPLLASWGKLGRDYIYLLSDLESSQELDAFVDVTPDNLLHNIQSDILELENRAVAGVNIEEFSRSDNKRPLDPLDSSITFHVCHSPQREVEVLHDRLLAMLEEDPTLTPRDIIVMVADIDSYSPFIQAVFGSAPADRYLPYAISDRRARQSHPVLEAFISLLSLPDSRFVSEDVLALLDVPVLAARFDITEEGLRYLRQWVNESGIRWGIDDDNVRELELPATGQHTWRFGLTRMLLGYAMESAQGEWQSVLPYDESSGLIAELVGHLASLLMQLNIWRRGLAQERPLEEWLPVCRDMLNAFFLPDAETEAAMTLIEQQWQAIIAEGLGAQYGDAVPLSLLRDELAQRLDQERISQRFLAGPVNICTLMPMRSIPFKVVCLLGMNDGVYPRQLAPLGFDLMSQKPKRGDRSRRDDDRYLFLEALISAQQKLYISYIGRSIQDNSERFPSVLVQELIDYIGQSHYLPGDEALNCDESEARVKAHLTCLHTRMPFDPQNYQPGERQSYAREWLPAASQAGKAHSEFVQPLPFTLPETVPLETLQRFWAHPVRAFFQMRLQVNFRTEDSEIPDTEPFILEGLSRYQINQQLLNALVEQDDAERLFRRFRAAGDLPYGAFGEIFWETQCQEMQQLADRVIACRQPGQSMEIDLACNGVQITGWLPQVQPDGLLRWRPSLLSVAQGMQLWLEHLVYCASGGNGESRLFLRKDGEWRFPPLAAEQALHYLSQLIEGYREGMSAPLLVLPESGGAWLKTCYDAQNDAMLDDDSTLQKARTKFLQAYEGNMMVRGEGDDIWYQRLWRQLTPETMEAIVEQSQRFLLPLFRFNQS
RecBCD enzyme subunit RecC (Escherichia coli (strain K12)) + RecBCD enzyme subunit RecB (Escherichia coli (strain K12)), sequence (P08394 whole entry, looked up): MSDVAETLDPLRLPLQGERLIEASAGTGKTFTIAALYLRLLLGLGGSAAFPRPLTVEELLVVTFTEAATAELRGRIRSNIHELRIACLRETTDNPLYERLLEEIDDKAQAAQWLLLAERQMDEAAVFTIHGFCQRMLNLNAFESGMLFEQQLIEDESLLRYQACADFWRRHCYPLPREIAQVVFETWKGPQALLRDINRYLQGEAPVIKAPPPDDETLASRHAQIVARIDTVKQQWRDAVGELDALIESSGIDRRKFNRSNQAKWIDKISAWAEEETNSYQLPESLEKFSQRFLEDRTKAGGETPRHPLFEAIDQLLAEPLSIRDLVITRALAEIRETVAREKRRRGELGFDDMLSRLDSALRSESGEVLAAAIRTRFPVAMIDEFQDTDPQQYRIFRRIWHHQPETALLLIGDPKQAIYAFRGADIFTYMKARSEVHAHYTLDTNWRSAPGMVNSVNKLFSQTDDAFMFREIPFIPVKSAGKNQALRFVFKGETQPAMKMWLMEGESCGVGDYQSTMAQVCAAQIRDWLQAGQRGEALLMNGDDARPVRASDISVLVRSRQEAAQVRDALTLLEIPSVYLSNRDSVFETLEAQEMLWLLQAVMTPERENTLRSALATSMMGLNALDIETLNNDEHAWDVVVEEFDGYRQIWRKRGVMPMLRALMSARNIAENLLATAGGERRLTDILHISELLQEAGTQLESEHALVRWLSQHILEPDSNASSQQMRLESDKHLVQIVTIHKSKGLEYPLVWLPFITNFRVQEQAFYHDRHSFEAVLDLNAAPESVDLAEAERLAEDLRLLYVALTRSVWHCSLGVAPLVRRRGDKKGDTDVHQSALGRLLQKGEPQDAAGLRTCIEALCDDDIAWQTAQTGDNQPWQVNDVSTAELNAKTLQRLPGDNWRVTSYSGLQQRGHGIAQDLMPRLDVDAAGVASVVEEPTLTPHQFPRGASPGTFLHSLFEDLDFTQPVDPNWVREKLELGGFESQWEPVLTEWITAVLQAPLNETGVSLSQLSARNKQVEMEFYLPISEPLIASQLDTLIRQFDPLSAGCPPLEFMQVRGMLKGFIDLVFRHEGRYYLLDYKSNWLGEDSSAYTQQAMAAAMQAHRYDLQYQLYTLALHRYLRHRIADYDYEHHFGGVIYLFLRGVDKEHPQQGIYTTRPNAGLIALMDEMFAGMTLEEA

`Cc1ccc(C(=O)Nc2sc3c(c2C#N)CCCCC3)o1`: the fold reduction of Chi cutting was < 2 (inactive). For the molecule `CCn1cc(C(=O)O)c(=O)c2cnc(N3CCN(C(=S)NC4CC5CCC4C5)CC3)nc21` (stereo not drawn), the fold reduction of Chi cutting is > 2.

In the case of `CCn1cc(C(=O)O)c(=O)c2cnc(N3CCN(C(=S)Nc4ccc5c(c4)OCO5)CC3)nc21`, the fold reduction of Chi cutting was < 2 (inactive).

With `N#Cc1c(NC(=O)c2cnccn2)sc2c1CCCC2`, the fold reduction of Chi cutting was < 2 (inactive). With `O=C(NCc1cccnc1)c1ccc([N+](=O)[O-])o1` the figure was < 2 (inactive); with `CCn1cc(C(=O)O)c(=O)c2cnc(N3CCN(C(=S)Nc4ccc(Cl)cc4)CC3)nc21`, < 2 (inactive).

For the molecule `N#Cc1c(NC(=O)c2ccc([N+](=O)[O-])o2)sc2c1CCC2`, the fold reduction of Chi cutting is > 2. `CC1CCc2c(sc(NC(=O)c3ccc([N+](=O)[O-])o3)c2C#N)C1` (stereo not drawn): the fold reduction of Chi cutting is < 2 (inactive). On to `CCn1cc(C(=O)O)c(=O)c2cnc(N3CCN(C(=S)NC)CC3)nc21`, for which the fold reduction of Chi cutting was < 2 (inactive). Next, `N#Cc1c(NC(=O)c2ccco2)sc2c1CCC2`: < 2 (inactive); `CCn1cc(C(=O)O)c(=O)c2cnc(N3CCN(C(=S)NC(=O)c4cccnc4)CC3)nc21`: < 2 (inactive); `O=C(OCC(=O)c1cccs1)c1ccc([N+](=O)[O-])o1`: < 2 (inactive). Consider `CC(=O)Nc1ccc2nc(NC(=O)c3ccc([N+](=O)[O-])o3)sc2c1`, for which the fold reduction of Chi cutting was < 2 (inactive). With `CCn1cc(C(=O)O)c(=O)c2cnc(N3CCN(C(=S)NC(=O)c4ccccc4Cl)CC3)nc21` the figure was < 2 (inactive); with `CC1CCc2c(sc(NC(=O)c3ccc([N+](=O)[O-])o3)c2N)C1` (stereo not drawn), > 2; with `Cc1sc(NC(=O)c2ccc(Br)o2)c(C#N)c1C`, < 2 (inactive). With `CCn1cc(C(=O)O)c(=O)c2cnc(N3CCN(C(=S)NC(C)c4ccccc4)CC3)nc21` (stereo not drawn) the figure was < 2 (inactive). Take `N#Cc1c(NC(=O)c2ccc([N+](=O)[O-])o2)sc2c1CCCC2`: the fold reduction of Chi cutting was < 2 (inactive). Next, `NC(=O)c1ccsc1NC(=O)COC(=O)c1ccc([N+](=O)[O-])o1`: < 2 (inactive).

With `CCn1cc(C(=O)O)c(=O)c2cnc(N3CCN(C(=S)NC(=O)c4ccco4)CC3)nc21`, the fold reduction of Chi cutting was < 2 (inactive). With `O=C(Nc1ccc(N2CCOCC2)cc1)c1ccc([N+](=O)[O-])o1` the figure was < 2 (inactive); with `N#Cc1c(NC(=O)c2ccc(-c3ccccc3[N+](=O)[O-])o2)sc2c1CCCC2`, < 2 (inactive). Consider `Cc1cccnc1NC(=O)c1ccc([N+](=O)[O-])o1`, for which the fold reduction of Chi cutting was < 2 (inactive).

Regarding `CCn1cc(C(=O)O)c(=O)c2cnc(N3CCN(C(=S)Nc4ccc5c(c4)OCCO5)CC3)nc21`, the fold reduction of Chi cutting is > 2.

For `CCn1cc(C(=O)O)c(=O)c2cnc(N3CCN(C(=S)Nc4ccccc4)CC3)nc21`, the fold reduction of Chi cutting is > 2. For `CCn1cc(C(=O)O)c(=O)c2cnc(N3CCN(C(=O)Nc4ccccc4)CC3)nc21`, the fold reduction of Chi cutting was > 2. Next, `CCn1cc(C(=O)O)c(=O)c2cnc(N3CCN(C(=S)Nc4ccc(F)cc4)CC3)nc21`: > 2; `Cc1ccc2nc(/C(C#N)=C\c3ccc([N+](=O)[O-])o3)[nH]c2c1`: > 2; `CCn1cc(C(=O)O)c(=O)c2cnc(N3CCN(C(=S)NCc4ccccc4)CC3)nc21`: < 2 (inactive).

Take `CCn1cc(C(=O)O)c(=O)c2cnc(N3CCN(C(=S)Nc4ccccc4OC)CC3)nc21`: the fold reduction of Chi cutting is < 2 (inactive). Take `CC1(C)Cc2c(sc(NC(=O)c3ccco3)c2C#N)CO1`: the fold reduction of Chi cutting was < 2 (inactive). As for `CCn1cc(C(=O)O)c(=O)c2cnc(N3CCNCC3)nc21`, the fold reduction of Chi cutting is < 2 (inactive). With `O=C(Nc1ncccn1)c1ccc([N+](=O)[O-])o1` the figure was > 2.

Consider `N#Cc1c(NC(=O)c2cccc(F)c2)sc2c1CCCC2`, for which the fold reduction of Chi cutting is > 2. `N#Cc1c(NC(=O)C2CC=CCC2C(=O)O)sc2c1CCC2` (stereo not drawn): the fold reduction of Chi cutting was < 2 (inactive).

Take `C=CCn1c(Sc2ncc([N+](=O)[O-])s2)n[nH]c1=O`: the fold reduction of Chi cutting is < 2 (inactive). With `CCn1cc(C(=O)O)c(=O)c2cnc(N3CCN(C(=S)Nc4ccccc4F)CC3)nc21` the figure was < 2 (inactive); with `CCn1cc(C(=O)O)c(=O)c2cnc(N3CCN(C(=S)Nc4cccc(C(F)(F)F)c4)CC3)nc21`, < 2 (inactive); with `Cc1ccc(C(=O)Nc2sc3c(c2C#N)CCC3)o1`, < 2 (inactive). With `Nc1c(NC(=O)c2ccc([N+](=O)[O-])o2)sc2c1CCCC2` the figure was > 2; with `CCn1cc(C(=O)O)c(=O)c2cnc(N3CCN(C(=S)NC(=O)c4cccc(C)c4)CC3)nc21`, > 2. With `O=C(Nc1cccc(NC(=O)c2ccccc2Cl)c1)c1ccc([N+](=O)[O-])o1` the figure was > 2; with `N#Cc1c(NC(=O)c2ccccc2)sc2c1CCC2`, < 2 (inactive). Consider `CCn1cc(C(=O)O)c(=O)c2cnc(N3CCN(C(=S)Nc4ccccc4C)CC3)nc21`, for which the fold reduction of Chi cutting is < 2 (inactive). Next, `CCn1cc(C(=O)O)c(=O)c2cnc(N3CCN(C(=S)Nc4ccccc4C(F)(F)F)CC3)nc21`: > 2 and < 2 (inactive); `CCn1cc(C(=O)O)c(=O)c2cnc(N3CCN(C(=S)Nc4ccccc4Cl)CC3)nc21`: > 2. Next, `N#Cc1c(NC(=O)c2ccccc2C(=O)O)sc2c1CCCC2`: > 2; `C=CCNC(=S)N1CCN(c2ncc3c(=O)c(C(=O)O)cn(CC)c3n2)CC1`: < 2 (inactive).
